Numbering of substitutions follows the chain as printed. Activity calls are given as the source filed them. The rule behind the calls is not given here. Where a SMILES comes first, the peptide text is derived from it. [ ]: non-standard residue; d: D form. NMeF = CN[C@@H](Cc1ccccc1)C(=O)O
Tests used:
Neuromedin-K receptor [1] = target: Neuromedin-K receptor (Homo sapiens, UniProt P29371, Y247A); experiment: Agonist activity at human NK3 Y247A mutant expressed in HEK293 cells assessed as [3H]IP accumulation after 45 mins; type: functional, cell-based
Neuromedin-K receptor (Homo sapiens, UniProt P29371, Y247A), sequence (P29371 whole entry Y247A): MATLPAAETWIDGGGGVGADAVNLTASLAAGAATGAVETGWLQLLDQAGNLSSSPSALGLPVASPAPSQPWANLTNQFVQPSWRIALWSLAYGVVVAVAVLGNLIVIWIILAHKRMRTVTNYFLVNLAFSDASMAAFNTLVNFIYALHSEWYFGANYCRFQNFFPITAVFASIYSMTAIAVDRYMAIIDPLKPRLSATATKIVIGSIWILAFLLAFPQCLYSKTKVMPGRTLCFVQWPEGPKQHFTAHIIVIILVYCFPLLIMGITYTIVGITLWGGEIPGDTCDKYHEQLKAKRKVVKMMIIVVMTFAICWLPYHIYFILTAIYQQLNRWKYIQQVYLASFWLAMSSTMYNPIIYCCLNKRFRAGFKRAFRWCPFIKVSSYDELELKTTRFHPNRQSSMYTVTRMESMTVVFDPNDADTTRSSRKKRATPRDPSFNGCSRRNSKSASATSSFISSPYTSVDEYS
Method in brief: (§1)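 Human NK3 (WT or point mutant) transiently transfected into HEK293 cells and labeled with 5 μCi/mL myo-[³H]inositol. Assay buffer HBSS/20 mM HEPES pH 7.4 with 8 mM LiCl. [MePhe⁷]NKB at 0.01 nM–1 μM for 45 min at 37 °C. Lysis in 20 mM formic acid; [³H]IP captured on yttrium silicate SPA beads. EC50 and Hill slope from a four-parameter fit. Emax given as % of the WT fitted maximum from the same day.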

Neuromedin-K receptor [2] = target: Neuromedin-K receptor (Homo sapiens, UniProt P29371, Y247W); experiment: Agonist activity at human NK3 Y247W mutant expressed in HEK293 cells assessed as [3H]IP accumulation after 45 mins; type: functional, cell-based; method in brief: as §1
Neuromedin-K receptor (Homo sapiens, UniProt P29371, Y247W), sequence (P29371 whole entry Y247W): as the sequence (P29371 whole entry Y247A) above, with A247W counted along it

Neuromedin-K receptor [3] = target: T1, Neuromedin-K receptor (Homo sapiens, UniProt P29371); experiment: Agonist activity at wild type human NK3 receptor expressed in HEK293 cells assessed as [3H]IP accumulation after 45 mins; type: functional, cell-based; method in brief: as §1
T1 sequence (P29371 whole entry): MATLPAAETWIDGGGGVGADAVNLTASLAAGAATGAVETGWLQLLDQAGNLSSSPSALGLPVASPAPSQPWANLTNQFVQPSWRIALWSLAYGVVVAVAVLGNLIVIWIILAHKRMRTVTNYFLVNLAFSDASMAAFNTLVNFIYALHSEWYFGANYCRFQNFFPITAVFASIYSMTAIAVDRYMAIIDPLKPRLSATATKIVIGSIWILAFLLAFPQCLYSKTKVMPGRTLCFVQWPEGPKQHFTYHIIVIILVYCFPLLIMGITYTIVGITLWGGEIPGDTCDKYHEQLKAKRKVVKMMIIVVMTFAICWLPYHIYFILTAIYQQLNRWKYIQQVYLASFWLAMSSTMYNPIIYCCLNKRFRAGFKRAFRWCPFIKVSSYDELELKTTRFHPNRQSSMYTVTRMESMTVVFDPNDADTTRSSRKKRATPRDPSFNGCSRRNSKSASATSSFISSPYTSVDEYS

Neuromedin-K receptor [4] = target: Neuromedin-K receptor (Homo sapiens, UniProt P29371, Y247F); experiment: Agonist activity at human NK3 Y247F mutant expressed in HEK293 cells assessed as [3H]IP accumulation after 45 mins; type: functional, cell-based; method in brief: as §1
Neuromedin-K receptor (Homo sapiens, UniProt P29371, Y247F), sequence (P29371 whole entry Y247F): as the sequence (P29371 whole entry Y247A) above, with A247F counted along it

Neuromedin-K receptor [5] = target: Neuromedin-K receptor (Homo sapiens, UniProt P29371, H316F); experiment: Agonist activity at human NK3 H316F mutant expressed in HEK293 cells assessed as [3H]IP accumulation after 45 mins; type: functional, cell-based; method in brief: as §1
Neuromedin-K receptor (Homo sapiens, UniProt P29371, H316F), sequence (P29371 whole entry H316F): as the sequence (P29371 whole entry Y247A) above, with A247Y, H316F counted along it

Neuromedin-K receptor [6] = target: Neuromedin-K receptor (Homo sapiens, UniProt P29371, H316W); experiment: Agonist activity at human NK3 H316W mutant expressed in HEK293 cells assessed as [3H]IP accumulation after 45 mins; type: functional, cell-based; method in brief: as §1
Neuromedin-K receptor (Homo sapiens, UniProt P29371, H316W), sequence (P29371 whole entry H316W): as the sequence (P29371 whole entry Y247A) above, with A247Y, H316W counted along it

Substance-P receptor [7] = target: T2, Substance-P receptor (Homo sapiens, UniProt P25103); experiment: Binding affinity at human NK1 receptor
T2 sequence (P25103 whole entry): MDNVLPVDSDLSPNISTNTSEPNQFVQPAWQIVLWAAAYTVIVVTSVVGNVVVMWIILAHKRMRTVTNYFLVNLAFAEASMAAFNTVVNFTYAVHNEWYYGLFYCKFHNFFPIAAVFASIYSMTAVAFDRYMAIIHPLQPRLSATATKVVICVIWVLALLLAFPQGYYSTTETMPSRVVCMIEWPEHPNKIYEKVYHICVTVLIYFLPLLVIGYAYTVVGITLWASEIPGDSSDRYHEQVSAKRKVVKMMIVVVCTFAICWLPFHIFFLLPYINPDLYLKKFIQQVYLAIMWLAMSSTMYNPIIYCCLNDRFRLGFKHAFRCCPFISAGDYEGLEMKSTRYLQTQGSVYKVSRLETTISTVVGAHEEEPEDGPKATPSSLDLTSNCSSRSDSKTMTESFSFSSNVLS

Substance-P receptor [8] = target: T2, Substance-P receptor; experiment: Displacement of radioligand [3H]SP from wild type human NK1 receptor expressed in HEK293 cells; type: cell-based
Method in brief: (§2)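 Membranes from transiently transfected HEK293 cells, 2.5 μg protein/well, in 50 mM HEPES pH 7.4 with 3 mM MnCl2, phosphoramidon, leupeptin and 0.04% BSA. 10 competitor concentrations (0.0003–10 μM), 90 min at rt. Nonspecific binding with 10 μM NK1 antagonist. Filtration, then scintillation counting. Ki by Cheng–Prusoff. Three experiments, each in duplicate.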

Substance-P receptor [9] = target: T3, Substance-P receptor (Homo sapiens, UniProt P25103, F264Y); experiment: Displacement of radioligand [3H]SP from human NK1 F264Y6.51 mutant expressed in HEK293 cells; type: cell-based; method in brief: as §2
T3 sequence (P25103 whole entry F264Y): as the sequence (P25103 whole entry) above, with F264Y counted along it

Neuromedin-K receptor [10] = target: T4, Neuromedin-K receptor (Homo sapiens, UniProt P29371, Y315F); experiment: Displacement of radioligand [3H]osanetant at human NK3 Y315F6.51 mutant expressed in HEK293 cells; type: cell-based
T4 sequence (P29371 whole entry Y315F): as the sequence (P29371 whole entry Y247A) above, with A247Y, Y315F counted along it

[11] = tested on: Substance-P receptor (Homo sapiens), P25103 [F264Y]; experiment: Noncompetitive inhibition of human NK1 F264Y6.51 mutant receptor expressed in HEK293 cells assessed as decrease in SP1-induced [3H]IP accumulation after 20 mins; type: cell-based
Substance-P receptor (Homo sapiens), P25103 [F264Y], sequence (P25103 whole entry F264Y): as the sequence (P25103 whole entry) above, with F264Y counted along it

HEK293 = experiment: Selectivity ratio of Ki for wild type human NK3 receptor expressed in HEK293 cells to Ki for human NK3 Y315F6.51 mutant expressed in HEK293 cells; type: cell-based
Substance-P receptor [12] = target: T2, Substance-P receptor; experiment: Noncompetitive inhibition of wild type human NK1 receptor expressed in HEK293 cells assessed as decrease in SP1-induced [3H]IP accumulation after 20 mins; type: cell-based
Neuromedin-K receptor [13] = target: T1, Neuromedin-K receptor; experiment: Displacement of [3H]osanetant from wild type human NK3 receptor expressed in HEK293 cells; type: cell-based
Neuromedin-K receptor [14] = target: T1, Neuromedin-K receptor; experiment: Competitive inhibition at wild type human NK3 expressed in HEK293 cells assessed as decrease in [MePhe7]NKB-induced [3H]IP accumulation after 20 mins; type: cell-based; details: read-out: pA2 (converted)
Method in brief: (§3)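 HEK293 cells transiently expressing human NK3 WT or mutant, labeled with myo-[³H]inositol in LiCl buffer. Antagonist preincubated 20 min at 37 °C, then [MePhe⁷]NKB (0.01 nM–1 μM) added for 45 min at 37 °C. [³H]IP read by SPA beads. Schild analysis of EC50 shift and Emax depression across increasing antagonist concentrations gives pA2, slope and mode of antagonism.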

Neuromedin-K receptor [15] = target: T4, Neuromedin-K receptor; experiment: Competitive inhibition at human NK3 Y315F6.51 mutant expressed in HEK293 cells assessed as decrease in [MePhe7]NKB-induced [3H]IP accumulation after 20 mins; type: cell-based; details: read-out: pA2 (converted); method in brief: as §3
Substance-P receptor [16] = target: T3, Substance-P receptor; experiment: Partial noncompetitive inhibition of human F264Y6.51 mutant expressed in HEK293 cells assessed as decrease in SP1-induced [3H]IP accumulation after 20 mins; type: cell-based; details: read-out: pA2 (converted)
[17] = tested on: T5, Neuromedin-K receptor (Homo sapiens), P29371 [Y315F]; experiment: Antagonist activity at human NK3 Y315F6.51 mutant expressed in HEK293 cells assessed as decrease in [MePhe7]NKB-induced [3H]IP accumulation at 10 nM after 20 mins; type: functional, cell-based
T5 sequence (whole entry): T1 sequence (P29371 whole entry) with Y315F

[18] = target: T6, Neuromedin-K receptor (Homo sapiens) (UniProt P29371); experiment: Noncompetitive inhibition at wild type human NK3 expressed in HEK293 cells assessed as decrease in [MePhe7]NKB-induced [3H]IP accumulation after 20 mins; type: cell-based; method in brief: as §3
T6 sequence (whole entry): T1 sequence (P29371 whole entry)

[19] = tested on: T5, Neuromedin-K receptor (Homo sapiens), P29371 [Y315F]; experiment: Noncompetitive inhibition at human NK3 Y315F6.51 mutant expressed in HEK293 cells assessed as decrease in [MePhe7]NKB-induced [3H]IP accumulation after 20 mins; type: cell-based; method in brief: as §3

SMILES | EC50 (Neuromedin-K receptor [1]) | EC50 (Neuromedin-K receptor [2]) | EC50 (Neuromedin-K receptor [3]) | EC50 (Neuromedin-K receptor [4]) | EC50 (Neuromedin-K receptor [5]) | EC50 (Neuromedin-K receptor [6]) | Ki (Substance-P receptor [7]) | Ki (Substance-P receptor [8]) | Ki (Substance-P receptor [9]) | Ki (Neuromedin-K receptor [10]) | inhibition [11] | inhibition (Substance-P receptor [12]) | Ki (Neuromedin-K receptor [13]) | Kb (Neuromedin-K receptor [14]) | Kb (Neuromedin-K receptor [15]) | Kb (Substance-P receptor [16]) | Activity [17] | inhibition [18] | inhibition [19] | Ratio Ki (HEK293)
Cc1cc(F)ccc1-c1cc(N2CC[C@H](O)C2)ncc1N(C)C(=O)C(C)(C)c1cc(C(F)(F)F)cc(C(F)(F)F)c1 | – | – | – | – | – | – | – | 1.3 nM | 2.1 nM | 2.5 nM | Active | Active | 11.9 nM | 120 nM | 20.9 nM | – | – | – | – | 4.8
Cc1cc(F)ccc1-c1cc(N2CCC[C@H]2CO)ncc1N(C)C(=O)C(C)(C)c1cc(C(F)(F)F)cc(C(F)(F)F)c1 | – | – | – | – | – | – | – | 1.4 nM | 2.8 nM | 0.6 nM | – | Active | 1.5 nM | – | – | 39.8 nM | Active | Active | Active | 2.5

Continued, in another order:

EC50 (Neuromedin-K receptor [1]) | EC50 (Neuromedin-K receptor [2]) | EC50 (Neuromedin-K receptor [3]) | EC50 (Neuromedin-K receptor [4]) | EC50 (Neuromedin-K receptor [5]) | EC50 (Neuromedin-K receptor [6]) | Ki (Substance-P receptor [7]) | Ki (Substance-P receptor [8]) | Ki (Substance-P receptor [9]) | Ki (Neuromedin-K receptor [10]) | inhibition [11] | inhibition (Substance-P receptor [12]) | Ki (Neuromedin-K receptor [13]) | Kb (Neuromedin-K receptor [14]) | Kb (Neuromedin-K receptor [15]) | Kb (Substance-P receptor [16]) | Activity [17] | inhibition [18] | inhibition [19] | SMILES | Ratio Ki (HEK293)
Not Active | Not Active | 0.71 nM | 2.22 nM | Not Active | 3.48 nM | > 10000 nM | – | – | – | – | – | – | – | – | – | – | – | – | CSCC[C@H](NC(=O)[C@H](CC(C)C)NC(=O)CNC(=O)[C@H](Cc1ccccc1)N(C)C(=O)[C@H](Cc1ccccc1)NC(=O)[C@H](Cc1ccccc1)NC(=O)[C@H](CC(=O)O)NC(=O)[C@H](Cc1cnc[nH]1)NC(=O)[C@H](CCSC)NC(=O)[C@@H](N)CC(=O)O)C(N)=O (H-DMHDFF[NMeF]GLM-NH2) | –
– | – | – | – | – | – | – | 0.7 nM | 1.3 nM | 0.6 nM | – | Active | 1.2 nM | – | – | 17 nM | Active | Active | Active | Cc1cc(F)ccc1-c1cc(N2CCN(S(C)(=O)=O)C[C@H]2CO)ncc1N(C)C(=O)C(C)(C)c1cc(C(F)(F)F)cc(C(F)(F)F)c1 | 2
– | – | – | – | – | – | – | 0.4 nM | 1.4 nM | 0.7 nM | Active | Active | 2.4 nM | 123 nM | 2.45 nM | – | – | – | – | Cc1cc(F)ccc1-c1cc(N2CCN(S(C)(=O)=O)CC2)ncc1N(C)C(=O)C(C)(C)c1cc(C(F)(F)F)cc(C(F)(F)F)c1 | 3.4

Source: ChEMBL document CHEMBL2203099, “Identification of a crucial amino acid in the helix position 6.51 of human tachykinin neurokinin 1 and 3 receptors contributing to the insurmountable mode of antagonism by dual NK₁/NK₃ antagonists” (J Med Chem, 2012)
